According to ChEMBL document CHEMBL2407047, “Molecular design, synthesis and biological evaluation of 1,4-dihydro-4-oxoquinoline ribonucleosides as TcGAPDH inhibitors with trypanocidal activity” (Bioorg Med Chem Lett, 2013):

Experiments:
[1] = molecular target: T1, Glyceraldehyde-3-phosphate dehydrogenase, glycosomal (Trypanosoma cruzi, UniProt P22513); assay: Inhibition of Trypanosoma cruzi glycosomal GAPDH
Method in brief: (§1)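 Enzyme assays were run by isothermal titration calorimetry (ITC), probing the GAPDH NAD+ cosubstrate site and the active site. Affinity is reported as apparent Ki. Mode of inhibition was judged from how NAD+ and G3P KM and Vmax respond. Kinetic models were compared by second-order Akaike's information criterion.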

[2] = molecular target: T1, Glyceraldehyde-3-phosphate dehydrogenase, glycosomal; assay: Non-competitive inhibition of Trypanosoma cruzi glycosomal GAPDH active site by ITC method; conditions: read-out: Ki(app); method in brief: as §1
[3] = Selectivity index, ratio of C57BL/6 mouse spleen cells to trypomastigotes forms of Trypanosoma cruzi Tulahuen infected in monkey LLC-MK2 cells; type: toxicity, cell-based; conditions: read-out: Selectivity Index
[4] = tested on: Trypanosoma cruzi; assay: Trypanocidal activity against trypomastigotes forms of Trypanosoma cruzi Tulahuen infected in monkey LLC-MK2 cells after 24 hrs by beta-galactosidase reporter assay; type: functional
[5] = molecular target: T1, Glyceraldehyde-3-phosphate dehydrogenase, glycosomal; assay: Competitive inhibition of Trypanosoma cruzi glycosomal GAPDH NAD+ binding site by ITC method; conditions: read-out: Ki(app); method in brief: as §1
[6] = Cytotoxicity against C57BL/6 mouse spleen cells after 24 hrs using propidium iodide by flow cytometry; type: cell-based
Method in brief: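 Spleen cells were isolated from C57BL/6 mice by mechanical dissociation. They were incubated with compound at 5·10⁶ cells mL⁻¹ for 24 h at 37 °C under 5% CO2, then stained with 10 µg mL⁻¹ propidium iodide and analysed by flow cytometry. Two experiments were run in duplicate; mean plus standard deviation is reported.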

[7] = tested on: Saccharomyces cerevisiae; assay: Cytotoxicity against Saccharomyces cerevisiae by FUN-1 fluorescence assay; type: organism-based; conditions: in vivo
Method in brief: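 Log-phase S. cerevisiae (CBMAI 0194) was grown in LB with 2% glucose and 10 mmol L⁻¹ acetate buffer, pH 5, at 37 °C. Cells were resuspended in NaHEPES pH 7.2 at 10⁷ cells mL⁻¹ and stained with FUN-1 (working solution 200 µmol L⁻¹) for 30 min, with or without compound, in 0.6% DMSO. Fluorescence (excitation 485 nm; emission 530/620 nm) was read every 10 min for 1 h at 37 °C. Viability was taken from the red/green ratio.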

T1 sequence (P22513 whole entry): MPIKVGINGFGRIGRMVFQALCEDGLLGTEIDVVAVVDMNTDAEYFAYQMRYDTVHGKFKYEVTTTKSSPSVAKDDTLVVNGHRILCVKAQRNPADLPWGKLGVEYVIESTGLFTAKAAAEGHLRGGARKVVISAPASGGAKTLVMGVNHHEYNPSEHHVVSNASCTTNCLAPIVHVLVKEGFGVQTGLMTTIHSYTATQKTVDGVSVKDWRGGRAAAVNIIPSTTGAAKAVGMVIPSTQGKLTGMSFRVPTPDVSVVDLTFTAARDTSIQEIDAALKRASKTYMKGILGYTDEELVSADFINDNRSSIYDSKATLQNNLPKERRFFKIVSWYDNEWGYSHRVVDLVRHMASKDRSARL

SMILES	Ki [2] [µM]	selectivity ratio [3]	Activity [4] [µmol/L]	Ki [5] [µM]	Activity [6] [µmol/L]	further results
CCOC(=O)c1cn([C@@H]2O[C@H](COC(=O)c3ccccc3)[C@@H](OC(=O)c3ccccc3)[C@H]2OC(=O)c2ccccc2)c2ccc(Cl)cc2c1=O	–	–	–	–	–	IC50 [1]: 40.7 µM
O=C(O)c1cn([C@@H]2O[C@H](CO)[C@@H](O)[C@H]2O)c2cc(Br)ccc2c1=O	151	> 27	18	16	> 500	–
Cc1ccc2c(=O)c(C(=O)O)cn([C@@H]3O[C@H](CO)[C@@H](O)[C@H]3O)c2c1	–	–	–	17.1	–	–
COc1ccc2c(c1)c(=O)c(C(=O)O)cn2[C@@H]1O[C@H](CO)[C@@H](O)[C@H]1O	305	1	>500	18.7	> 500	–
O=C(O)c1cn([C@@H]2O[C@H](CO)[C@@H](O)[C@H]2O)c2ccc(Br)cc2c1=O	–	–	–	29.5	–	Activity [7]: Toxic
Cc1ccc2c(c1)c(=O)c(C(=O)O)cn2[C@@H]1O[C@H](CO)[C@@H](O)[C@H]1O	–	–	–	57.6	–	–
COc1ccc2c(=O)c(C(=O)O)cn([C@@H]3O[C@H](CO)[C@@H](O)[C@H]3O)c2c1	105	–	–	59.5	–	Activity [7]: Toxic
O=C(O)c1cn([C@@H]2O[C@H](CO)[C@@H](O)[C@H]2O)c2ccc(Cl)cc2c1=O	–	–	–	32.3	–	–
O=C(Cn1ccnc1[N+](=O)[O-])NCc1ccccc1 [BENZNIDAZOLE]	–	> 26	19	–	> 500	–
